Here are results for one molecule from PubChem BioAssay AID504392 (Broad Institute, 2011).

Calls of active or inactive are those of the source.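 The calls were made as follows: active = fitted curve rising past 10% caspase activation at or below the top valid dose; inactive = activity opposite to the expected rise, or the rest.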

The nature of the assay: caspase activation in wild-type MEFs, dose response, counter-screen for Bcl2-A1 inhibitor project, cell-based, wild-type MEF, caspase luminescence, dry powder, set 2 (AID 504392). An outline of the steps: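 Assay system: wild-type mouse embryonic fibroblasts, not A1–BIM primed. Buffer or medium: RPMI-1640 growth medium with 10% FBS. Timing: 3 h compound at 37 °C, 1 h reagent at RT. Signal: luminescence with CaspaseGlo caspase reagent. Read-out: caspase activation.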
(In general: Counterscreens check selectivity or assay interference.)

Consider `C/C1=C/C(=O)O[C@@H]2C[C@@H](CC[C@H](C)/C=C\CC1)O[C@@](O)(C1CSC(=O)N1)C2` (stereo partly specified), for which the call was inactive.
